Data as given in ChEMBL document CHEMBL1151949, “Alkaloids from the roots of Stemona aphylla” (2009).
In brackets after ≈: the same amount, converted by molar mass.

Tests used:
Format in all cases: functional
Plutella xylostella = assay: Insecticidal activity against Plutella xylostella treated as topical application
Pseudomonas aeruginosa = assay: Antimicrobial activity against Pseudomonas aeruginosa ATCC 27853 after 24 hrs by broth dilution technique
How it was run: (§1)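 Serial dilutions in trypticase soy broth spanning 500 to 1.95 µg/mL, tested by broth dilution; tubes incubated 37 °C for 24 h. MIC taken as lowest concentration tube with no visible organism growth. Gentamycin served as antibacterial positive control.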

Staphylococcus aureus = assay: Antimicrobial activity against Staphylococcus aureus ATCC 25923 after 24 hrs by broth dilution technique; how it was run: as §1
Candida albicans = assay: Antimicrobial activity against Candida albicans ATCC 90028 after 24 hrs by broth dilution technique; details: ATCC 90028, 24 h
How it was run: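 Broth dilution in trypticase soy broth, series from 500 to 1.95 µg/mL. Incubation at 37 °C for 24 h. MIC taken as lowest concentration with no visible growth. Amphotericin B served as antifungal positive control.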

Escherichia coli = assay: Antimicrobial activity against Escherichia coli ATCC 25922 after 24 hrs by broth dilution technique; how it was run: as §1

C[C@@H]1C[C@H](C[C@@H](C)[C@H]2CCCCN3CCC[C@@H]23)OC1=O [STEMAPHYLLINE]
LC50 (Plutella xylostella): 1820 µg/mL (≈ 6530 µM) | MBC (Pseudomonas aeruginosa; ATCC 27853, 24 h): 125 µg/mL (≈ 447 µM) | MIC (Pseudomonas aeruginosa; ATCC 27853, 24 h): 62.5 µg/mL (≈ 224 µM) | MBC (Staphylococcus aureus; ATCC 25923, 24 h): 250 µg/mL (≈ 895 µM) | MIC (Staphylococcus aureus; ATCC 25923, 24 h): 125 µg/mL (≈ 447 µM) | MFC (Candida albicans): 125 µg/mL (≈ 447 µM) | MIC (Candida albicans): 125 µg/mL (≈ 447 µM) | MBC (Escherichia coli; ATCC 25922, 24 h): 125 µg/mL (≈ 447 µM) | MIC (Escherichia coli; ATCC 25922, 24 h): 62.5 µg/mL (≈ 224 µM)

GENTAMICIN
MBC (Pseudomonas aeruginosa): 1.46 µg/mL | MIC (Pseudomonas aeruginosa): 0.35 µg/mL | MBC (Staphylococcus aureus): 22.5 µg/mL | MIC (Staphylococcus aureus): 5.62 µg/mL | MBC (Escherichia coli): 5.62 µg/mL | MIC (Escherichia coli): 5.62 µg/mL

CNC(=O)ON=C(C)SC [METHOMYL]
LC50 (Plutella xylostella): 1840 µg/mL (≈ 11300 µM)

C[C@@H]1[C@H](O)[C@@H](C)/C=C/C=C/C=C/C=C/C=C/C=C/C=C/[C@H](O[C@@H]2O[C@H](C)[C@@H](O)[C@H](N)[C@@H]2O)C[C@@H]2O[C@](O)(C[C@@H](O)C[C@@H](O)[C@H](O)CC[C@@H](O)C[C@@H](O)CC(=O)O[C@H]1C)C[C@H](O)[C@H]2C(=O)O [AMPHOTERICIN B]
MFC (Candida albicans): 0.7 µg/mL (≈ 0.758 µM)
